Compounds with a hit are over-represented: about 3.3% of the library has one in this group of screens.
TDP2 absorb = blocks human TDP2 phosphodiesterase activity; O95551; recombinant TDP2, T5PNP hydrolysis, p-nitrophenol absorbance 415 nm; inhibition, % at 12.8 µM; 370,000 compounds, 0.34% hits; AID 720702;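 active = inhibition above the mean of all tested compounds plus 3 SD, set per campaign, cut at about 25% in these data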;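 note: 0% = DMSO with enzyme and 100% = buffer with substrate but no TDP2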
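Assay system: recombinant human TDP2 / Reagent: T5PNP substrate at 5 mM, a TopII-DNA adduct mimic / Measured by: epi absorbance from released p-nitrophenol / Evaluation: % inhibition relative to enzyme-containing and enzyme-free wells / Control set: enzyme-free and DMSO wells / Replicates: each compound tested once, singlicate / Schedule: enzyme reaction with compound for 2 h at 37 °C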
MBD2 inh = MBD2-methylated oligo binding inhibition; Q9UBB5; TR-FRET, MBD2 binding to methylated oligonucleotide; inhibition, % at 4.4 µM; 370,000 compounds, 0.31% hits; in the data active = inhibition above about 13%
LEDGF integ inh = blocks HIV-1 LEDGF/p75-dependent DNA integration. TR-FRET IN-LEDGF/p75 DNA integration, Eu/Cy5. inhibition, % at 3.7 µM. 370,000 compounds, 0.64% hits. AID 743269;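 active = inhibition above the screen-wide mean plus 3 SD, cut at about 13% in these data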;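 note: signal is the Cy5 over europium emission ratio at 671 and 618 nm; 0% = plate median of compound wells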
PRMT1 FP inh = inhibitors of human PRMT1. 370,000 compounds, 1.3% hits. AID 652257. Q99873. inhibition, % at 2.79 µM. recombinant PRMT1, activity-based probe fluorescence polarization;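 active = inhibition above about 21% made by adding two undisclosed values, limit read from the data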
SIAE inh = human SIAE inhibition, primary screen; SIAE FP-Rh probe binding, fluorescence polarization; inhibition, % at 9.66 µM; 370,000 compounds, 0.69% hits; AID 1053197;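 active = inhibition above a cutoff: mean of compounds within the control limits plus 3 SD of those, cut at about 17% in these data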;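 note: 0% = plate median of compound wells and 100% = probe without SIAE protein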
Target sequence (Q9HAT2 whole entry, looked up): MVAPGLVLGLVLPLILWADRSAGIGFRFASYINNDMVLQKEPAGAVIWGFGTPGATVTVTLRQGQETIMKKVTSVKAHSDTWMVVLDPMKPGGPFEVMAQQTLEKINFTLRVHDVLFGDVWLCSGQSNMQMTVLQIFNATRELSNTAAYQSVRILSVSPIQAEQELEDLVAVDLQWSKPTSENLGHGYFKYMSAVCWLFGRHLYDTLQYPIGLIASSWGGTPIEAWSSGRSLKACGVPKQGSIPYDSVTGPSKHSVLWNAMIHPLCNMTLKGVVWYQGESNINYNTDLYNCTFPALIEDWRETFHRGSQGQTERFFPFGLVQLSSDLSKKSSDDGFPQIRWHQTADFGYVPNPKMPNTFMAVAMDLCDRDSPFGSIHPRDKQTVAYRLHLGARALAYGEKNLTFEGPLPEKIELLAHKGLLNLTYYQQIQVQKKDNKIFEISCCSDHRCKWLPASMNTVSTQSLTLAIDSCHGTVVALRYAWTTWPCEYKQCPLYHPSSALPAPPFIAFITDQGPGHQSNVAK
UHRF1 binding = human UHRF1 methylated DNA binding inhibitors; Q96T88; UHRF1 binding to methylated oligo, TR-FRET; inhibition, % at 4.4 µM; 370,000 compounds, 0.75% hits; in the data active = inhibition above about 21%;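 note: UHRF1 SRA domain binding a hemimethylated CpG hairpin DNA probe; 0% = median of test compound wells and 100% = reference inhibitor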
PRMT1 confirm = PRMT1 (human) inhibition, FP confirmation. recombinant His-PRMT1, activity-based probe fluorescence polarization. AID 687036. 3,300 compounds, 42% hits. shares compounds with PRMT1 FP inh. inhibition, % at 2.79 µM;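 active = mean inhibition across replicates above the hit cutoff derived for the earlier primary screen, cut at about 22% in these data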
Active calls of the source: *; nt = no result shown.

SMILES	TDP2 absorb	MBD2 inh	LEDGF integ inh	PRMT1 FP inh	SIAE inh	UHRF1 binding	PRMT1 confirm
CS(=O)(=O)N(CC(=O)N1CCN(Cc2ccccc2)CC1)c1ccccc1F	4.3	-0.9	0.3	1.5	-0.6	-2.1	nt
CC(=Nc1ccc(C)cc1C)c1sc2ccccc2c1O	-7.6	-0.9	3.7	27.4*	2.1	1.1	15.8
COc1cccc(C(=O)Nc2ccccc2)c1	-4.2	0.5	-4.2	1.0	-5.3	1.0	nt
Cc1ccc(Cc2c(-c3ccco3)nc3c(C)cc(Br)cn23)cc1	3.0	1.4	0.1	33.0*	-2.8	20.9*	18.4
CC(=O)c1cccc(Nc2nc(-c3ccccc3)nc3ccccc23)c1	13.2	0.0	-5.8	0.6	-7.3	1.0	nt
Oc1ccc(Br)cc1C=Nc1ccc2c3c(cccc13)CC2	1.7	-8.5	1.0	55.7*	7.1	-6.0	8.7
C[C@H](O)[C@@H]1CN2CCc3c([nH]c4cccc(-c5ccccc5)c34)[C@@H]2C[C@@H]1N(C)C(=O)c1ccco1	6.3	-10.1	2.5	6.8	-2.8	-5.0	nt
COc1ccc(NC(=O)CSc2nnc(-c3ccncc3)o2)c(OC)c1	-7.9	1.7	-1.9	-0.1	3.6	-0.6	nt
N#Cc1c2c(c(-c3ccco3)[nH]c1=O)CCCC2	4.2	-4.4	12.8	46.2*	8.3	0.6	1.5
Cc1ccc(Cn2c(SCCN3CCCCC3)nc3c2c(=O)[nH]c(=O)n3C)cc1	2.4	1.0	0.9	33.1*	3.1	2.1	46.0*
O=C1CC(N2CCCCC2)C(=O)N1c1ccccc1 (stereo not given)	-2.1	1.2	0.4	81.0*	-1.2	-1.7	12.7
CCN(CC)C(=O)CSc1nnc(-c2cccs2)o1	5.7	-4.1	-0.1	2.0	-3.8	0.6	nt
Nc1c(C(=O)Nc2ccccc2)sc2nc(N3CCOCC3)c3c(c12)CCCC3	-2.5	0.8	0.8	34.5*	-0.9	5.7	20.2
CCc1ccc(S(=O)(=O)Nc2ccc(-c3ccc4nnc(C)n4n3)cc2)s1	-5.8	-1.1	-2.9	2.6	-22.0	-0.9	nt
Oc1ccc(/C=N/n2c(-c3ccco3)csc2=Nc2cccnc2)c(O)c1	-9.8	4.9	1.9	29.0*	4.8	-13.6	4.2
N#CC1C(=O)c2ccccc2C1c1ccccc1 (stereo not given)	2.1	-3.3	-1.8	45.3*	-0.5	-2.3	14.0
Cc1c(N2C(=O)/C(=C\C3CC=CCC3)SC2=S)c(=O)n(-c2ccccc2)n1C (stereo not given)	3.2	-4.7	0.3	43.0*	-2.4	-15.0	25.4*
COCOc1cccc(CN2CCC(C)(Oc3ccc(C(C)=O)cc3)C2)c1 (stereo not given)	-2.8	1.6	-0.9	-0.6	2.4	1.4	nt
Cc1nnc(SCc2ccccc2)[nH]c1=O	-8.1	1.7	-5.5	0.5	5.7	-2.3	nt
O=C(SCC(O)C(O)CS)c1cccs1 (stereo not given)	-2.6	3.9	2.6	65.0*	2.2	-2.7	54.2*
N#CC1=C2SCN(c3ccccc3)CN2C(=O)CC1c1c(Cl)cccc1Cl (stereo not given)	2.6	3.1	-2.2	52.2*	-1.2	-1.6	55.0*
CN1CCC(N[C@@H](Cc2ccccc2)C(=O)NCC(c2ccccc2)c2ccccc2)(C(=O)NC2CCCCC2)CC1	-12.1	-4.9	8.6	-3.5	9.8	1.0	nt
COc1ccccc1-n1c(SCC(=O)NCc2ccc3c(c2)OCO3)nc2cc([N+](=O)[O-])ccc21	1.6	-5.5	2.5	83.7*	8.4	-9.9	25.8*
O=C(COc1ccccc1)NC(=S)Nc1ccc(Br)cn1	16.4	0.2	0.2	30.8*	6.2	7.4	3.0
O=C(O)CN1C(=O)S/C(=C\c2ccc3c(c2)OCO3)C1=O	-1.3	-1.0	0.0	33.0*	2.5	-0.7	3.6
SMILES	TDP2 absorb	MBD2 inh	LEDGF integ inh	PRMT1 FP inh	SIAE inh	UHRF1 binding	PRMT1 confirm
Cc1c(N2C(=O)/C(=C\c3ccccc3O)SC2=S)c(=O)n(-c2ccccc2)n1C	9.3	-4.0	2.2	47.1*	4.8	-3.6	82.7*
CCN(C(=O)CN1CCN(c2ccc(O)cc2)CC1)c1c(N)n(Cc2ccccc2)c(=O)[nH]c1=O	3.4	0.7	5.9	27.5*	5.9	-1.5	9.4
CCCc1c(Cc2cccc(F)c2)ncn1CCc1ccccc1OC	0.4	-1.9	1.7	0.8	1.0	-1.4	nt
Cc1cccc(C(=O)Nc2cccc3cccnc23)c1	-0.9	-2.1	4.8	-2.2	-0.2	1.2	nt
NC(=O)c1ccccc1NCC(=O)c1ccc(F)cc1	-14.0	4.6	-5.4	34.1*	-0.4	-1.0	2.8
CCN(C[C@H]1[C@@H](c2ccc(C3=CCCC3)cc2)[C@H](CO)N1C(=O)c1cccnc1)S(=O)(=O)c1ccccc1[N+](=O)[O-]	5.5	3.6	3.0	-4.4	1.7	-0.1	nt
CCOC(=O)c1c(C)n(C)c2ccc(OC)c(NC(=O)CN3CCCCC3)c12	-6.5	0.2	0.2	-2.8	0.9	2.4	nt
COC(=O)C1CN(Cc2ccc(F)cc2)CCS(=O)(=O)N1Cc1cn(Cc2ccc(C)cc2)nn1 (stereo not given)	-1.5	8.5	-0.8	-0.3	4.4	13.7	nt
COCCCNC(=S)N/N=C/c1ccc(OC)cc1	-1.5	-2.2	-1.5	29.2*	1.3	-2.4	2.2
CCCCOc1ccc(CSCCNC(=S)Nc2ccccc2)cc1	2.0	0.7	-4.3	1.0	3.0	0.1	nt
CC(C)OC(=O)n1c(=S)oc2ccccc21	6.6	-7.5	-3.0	-1.5	5.4	0.0	nt
Cn1c(=O)[nH]c(=O)c2c1nc(SCCN1CCCCC1)n2Cc1ccccc1	-0.5	-1.4	1.5	-4.7	4.0	11.0	nt
CCN(C(=O)[C@@H]1CC(=O)O[C@@H]1c1ccccc1)c1ccccc1	-6.1	-1.5	0.2	-0.6	3.6	1.8	nt
CCN1CCc2c(sc(NC(=O)Nc3ccc(Cl)c(Cl)c3)c2C(N)=O)C1	-10.9	1.4	-0.1	44.7*	31.0*	-4.8	5.3
CNc1nc(NCc2ccccc2)c2ccccc2n1	4.7	2.0	-0.2	-0.6	-2.9	-3.0	nt
COCCCNC(=O)Cn1nc(Cc2ccncc2)c2ccccc2c1=O	11.7	-7.1	-1.0	-0.7	0.5	-0.7	nt
COc1ccc(-c2[nH]c(-c3ccc(C)cc3)nc2SCC(=O)Nc2nccs2)cc1	-13.1	-1.9	0.9	7.1	2.7	-0.4	nt
